Assay results from ChEMBL document CHEMBL4602725 (J Med Chem, 2020).

Columns and labels:
Homo sapiens [1] = organism: Homo sapiens; assay: Selectivity index, ratio of IC50 for inhibition of human recombinant HDAC7 to IC50 for inhibition of human recombinant HDAC1
Method in brief: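 HDAC7 arm: 5 ng/mL recombinant human HDAC7 pre-incubated 15 min with inhibitor, then Ac-Leu-Gly-Lys(trifluoroAc)-AMC (20 µM) for 60 min at 37°C. Developer was trypsin with 10 μM SAHA, 15 min; fluorescence 350/460 nm. HDAC1 was run with 30 min pre-incubation, 12 µM Ac-Leu-Gly-Lys(Ac)-AMC, 90 min. Ratio of the HDAC7 IC50 to the HDAC1 IC50.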

Homo sapiens [2] = organism: Homo sapiens; assay: Selectivity index, ratio of IC50 for inhibition of human recombinant HDAC2 to IC50 for inhibition of human recombinant HDAC1
Homo sapiens [3] = organism: Homo sapiens; assay: Selectivity index, ratio of IC50 for inhibition of human recombinant HDAC8 to IC50 for inhibition of human recombinant HDAC1
Histone deacetylase 8 = molecular target: T1, Histone deacetylase 8 (Homo sapiens, UniProt Q9BY41); assay: Inhibition of human recombinant HDAC8 pre-incubated for 30 mins before Ac-Leu- Gly-Lys(Ac)-AMC substrate addition and measured after 90 mins by fluorescence based assay
T1 sequence (Q9BY41 whole entry): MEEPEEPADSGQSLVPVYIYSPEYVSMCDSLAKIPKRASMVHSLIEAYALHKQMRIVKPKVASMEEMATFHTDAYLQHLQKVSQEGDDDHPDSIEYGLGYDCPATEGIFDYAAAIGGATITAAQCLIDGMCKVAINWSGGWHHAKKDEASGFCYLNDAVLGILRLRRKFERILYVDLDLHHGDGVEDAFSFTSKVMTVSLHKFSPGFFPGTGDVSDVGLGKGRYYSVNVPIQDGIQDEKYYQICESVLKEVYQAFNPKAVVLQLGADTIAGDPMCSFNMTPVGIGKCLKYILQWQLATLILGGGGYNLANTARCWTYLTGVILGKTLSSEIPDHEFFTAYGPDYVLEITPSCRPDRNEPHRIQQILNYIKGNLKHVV

Histone deacetylase 3 = Histone deacetylase 3 (Homo sapiens, UniProt O15379); assay: Inhibition of human recombinant HDAC3 pre-incubated for 30 mins before Ac-Leu- Gly-Lys(Ac)-AMC substrate addition and measured after 90 mins by fluorescence based assay
Chain of Histone deacetylase 3 (O15379 whole entry): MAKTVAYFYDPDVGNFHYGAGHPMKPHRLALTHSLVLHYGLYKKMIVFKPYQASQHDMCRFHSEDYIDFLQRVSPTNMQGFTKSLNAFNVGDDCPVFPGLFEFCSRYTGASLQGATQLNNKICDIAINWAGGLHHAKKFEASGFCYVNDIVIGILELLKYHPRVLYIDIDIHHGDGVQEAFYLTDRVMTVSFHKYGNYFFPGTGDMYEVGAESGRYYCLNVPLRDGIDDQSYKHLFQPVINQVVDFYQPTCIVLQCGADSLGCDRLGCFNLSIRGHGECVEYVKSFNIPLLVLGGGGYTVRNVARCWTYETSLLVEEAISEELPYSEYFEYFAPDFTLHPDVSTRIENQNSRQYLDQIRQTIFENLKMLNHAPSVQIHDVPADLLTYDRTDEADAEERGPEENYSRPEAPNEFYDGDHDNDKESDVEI

Homo sapiens [4] = organism: Homo sapiens; assay: Selectivity index, ratio of IC50 for inhibition of human recombinant HDAC3 to IC50 for inhibition of human recombinant HDAC1
Histone deacetylase 1 = Histone deacetylase 1 (Homo sapiens, UniProt Q13547); assay: Inhibition of human recombinant HDAC1 pre-incubated for 30 mins before Ac-Leu- Gly-Lys(Ac)-AMC substrate addition and measured after 90 mins by fluorescence based assay
Chain of Histone deacetylase 1 (Q13547 whole entry): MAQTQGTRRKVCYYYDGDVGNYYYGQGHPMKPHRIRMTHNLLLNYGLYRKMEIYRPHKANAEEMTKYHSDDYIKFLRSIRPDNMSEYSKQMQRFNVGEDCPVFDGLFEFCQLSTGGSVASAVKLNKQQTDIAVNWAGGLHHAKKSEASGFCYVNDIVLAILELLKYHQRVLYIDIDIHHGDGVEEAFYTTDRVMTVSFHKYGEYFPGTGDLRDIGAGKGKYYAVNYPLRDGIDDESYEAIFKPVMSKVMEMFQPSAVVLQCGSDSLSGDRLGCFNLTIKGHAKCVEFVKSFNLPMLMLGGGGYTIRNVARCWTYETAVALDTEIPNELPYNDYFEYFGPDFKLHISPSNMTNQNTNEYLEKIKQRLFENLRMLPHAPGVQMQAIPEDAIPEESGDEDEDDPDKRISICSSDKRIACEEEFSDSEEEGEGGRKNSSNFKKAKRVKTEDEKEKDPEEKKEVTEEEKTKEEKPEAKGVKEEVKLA

Histone deacetylase 7 = molecular target: T2, Histone deacetylase 7 (Homo sapiens, UniProt Q8WUI4); assay: Inhibition of human recombinant HDAC7 pre-incubated for 15 mins before Ac-Leu-Gly-Lys(trifluroAc)-AMC substrate addition and measured after 60 mins by fluorescence based assay
T2 sequence (Q8WUI4 whole entry): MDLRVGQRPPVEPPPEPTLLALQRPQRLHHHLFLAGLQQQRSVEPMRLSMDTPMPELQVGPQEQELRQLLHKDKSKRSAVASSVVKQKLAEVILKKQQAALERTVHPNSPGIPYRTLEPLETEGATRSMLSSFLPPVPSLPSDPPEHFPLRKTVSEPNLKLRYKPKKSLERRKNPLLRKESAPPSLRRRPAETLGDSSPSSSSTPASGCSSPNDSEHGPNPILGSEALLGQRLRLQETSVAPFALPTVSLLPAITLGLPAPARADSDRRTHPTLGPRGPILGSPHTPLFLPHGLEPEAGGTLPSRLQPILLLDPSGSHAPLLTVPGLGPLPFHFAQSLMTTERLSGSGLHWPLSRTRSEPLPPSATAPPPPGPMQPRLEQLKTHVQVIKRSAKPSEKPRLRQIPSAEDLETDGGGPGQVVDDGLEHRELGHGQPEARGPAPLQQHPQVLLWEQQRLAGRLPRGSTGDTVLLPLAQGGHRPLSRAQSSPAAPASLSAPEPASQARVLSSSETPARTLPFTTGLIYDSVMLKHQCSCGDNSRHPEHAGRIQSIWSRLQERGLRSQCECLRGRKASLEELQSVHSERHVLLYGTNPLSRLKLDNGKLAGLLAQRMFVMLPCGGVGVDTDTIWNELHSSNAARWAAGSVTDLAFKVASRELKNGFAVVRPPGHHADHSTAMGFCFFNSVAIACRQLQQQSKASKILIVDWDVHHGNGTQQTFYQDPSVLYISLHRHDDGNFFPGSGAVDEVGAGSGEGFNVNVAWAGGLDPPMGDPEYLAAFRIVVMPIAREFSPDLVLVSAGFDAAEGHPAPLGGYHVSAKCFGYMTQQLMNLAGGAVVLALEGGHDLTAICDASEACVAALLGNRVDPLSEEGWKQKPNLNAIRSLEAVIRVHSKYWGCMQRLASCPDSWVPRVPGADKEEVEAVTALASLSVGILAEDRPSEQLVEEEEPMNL

Histone deacetylase 2 = Histone deacetylase 2 (Homo sapiens, UniProt Q92769); assay: Inhibition of human recombinant HDAC2 pre-incubated for 30 mins before Ac-Leu- Gly-Lys(Ac)-AMC substrate addition and measured after 90 mins by fluorescence based assay
Chain of Histone deacetylase 2 (Q92769 whole entry): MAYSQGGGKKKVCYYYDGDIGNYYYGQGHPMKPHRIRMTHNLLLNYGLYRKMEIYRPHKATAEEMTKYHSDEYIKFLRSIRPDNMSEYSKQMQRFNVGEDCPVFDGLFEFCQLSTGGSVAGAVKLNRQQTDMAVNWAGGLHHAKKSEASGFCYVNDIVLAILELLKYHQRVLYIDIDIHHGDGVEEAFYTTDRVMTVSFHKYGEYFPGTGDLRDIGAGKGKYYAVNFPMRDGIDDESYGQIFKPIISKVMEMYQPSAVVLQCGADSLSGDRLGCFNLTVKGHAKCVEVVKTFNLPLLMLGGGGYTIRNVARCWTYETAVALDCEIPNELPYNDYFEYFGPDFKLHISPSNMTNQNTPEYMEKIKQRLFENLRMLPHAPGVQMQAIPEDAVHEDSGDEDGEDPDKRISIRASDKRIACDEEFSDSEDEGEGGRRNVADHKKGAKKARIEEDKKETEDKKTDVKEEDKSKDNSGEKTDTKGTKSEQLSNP

- Ratio IC50 (Homo sapiens [1]): 140 to 600
- Ratio IC50 (Homo sapiens [2]): 5 to 12
- Ratio IC50 (Homo sapiens [3]): 14 to 61
- IC50 (Histone deacetylase 8): 89 nM
- IC50 (Histone deacetylase 3): 9 nM
- Ratio IC50 (Homo sapiens [4]): 2 to 3
- IC50 (Histone deacetylase 1): 4 nM
- IC50 (Histone deacetylase 7): 2500 nM
- IC50 (Histone deacetylase 2): 49 nM
Compound: CN(C)c1ccc(C2(C(=O)Nc3ccc(C(=O)NO)cc3)CCCC2)cc1
